Activity calls are given as the source filed them. No cut-off for these calls is given here.
Columns and labels:
NCI-H460 = test: Cytotoxicity against human NCI-H460 cells assessed as cell growth at 10^-4 M after 48 hrs by sulforhodamine B assay relative to control; type: functional; conditions: NCI-H460, 48 h, read-out: Activity
Summary of the method: (§1)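 Cells were inoculated and preincubated 24–48 h, then exposed to a single dose of 10^-4 M for 48 h. SRB protein staining was the endpoint, and growth percent was calculated versus untreated controls.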

MCF7 = test: Cytotoxicity against human MCF7 cells assessed as cell growth at 10^-4 M after 48 hrs by sulforhodamine B assay relative to control; type: functional; conditions: MCF7, 48 h, read-out: Activity; summary of the method: as §1
[1] = Cytotoxicity against human SF268 cells assessed as cell growth at 10^-4 M after 48 hrs by sulforhodamine B assay relative to control; type: functional; conditions: SF-268, 48 h, read-out: Activity; summary of the method: as §1
[2] = Antioxidant activity assessed as inhibition of superoxide anion generation measured for 3 mins by nitro blue tetrazolium assay; type: physicochemical; conditions: for Emax: 0.05 h
Summary of the method: (§2)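 Cell-free superoxide generated by xanthine (1 mM) and xanthine oxidase (0.11 U/mL), with NBT (50 µM) as detector. Compounds in DMSO were tested up to 10 µM, with DMSO held at 0.1%. NBT reduction rate (dA560/dt) was read spectrophotometrically over 3 min from the linear part.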

HFL1 [3] = test: Antifibrotic activity in HFL1 cells assessed as inhibition of cell viability after 48 hrs by sulforhodamine B assay; type: functional, cell-based; conditions: Homo sapiens, HFL1, 48 h
Summary of the method: (§3)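 HFL-1 human fetal lung fibroblasts (DMEM, 10% FCS, passages 14–18) seeded at 8000 cells/well, attached overnight, then exposed to a range of concentrations for 48 h in triplicate. Cells were fixed with TCA and stained with 0.4% SRB, bound dye was solubilized in Tris, and OD was read at 570 nm relative to control.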

HFL1 [4] = test: Antifibrotic activity in HFL1 cells assessed as inhibition of cell viability at >1 uM after 48 hrs by sulforhodamine B assay relative to control; type: functional; conditions: Homo sapiens, HFL1, 48 h; summary of the method: as §3
HFL1 [5] = test: Antifibrotic activity in HFL1 cells assessed as reduction in maximum rate of cell proliferation after 150 hrs by xCelligence analysis; type: functional, cell-based; conditions: Homo sapiens
Summary of the method: (§4)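 HFL-1 cells were seeded at 20,000/well and monitored by real-time impedance (xCelligence). Compound or DMSO vehicle was added at ~30 h, once attachment was maximal, and cells were followed for another 150 h. P150 was taken as the signal difference between 30 h and 180 h; Pdot was the maximum slope of the curve.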

HFL1 [6] = test: Antifibrotic activity in HFL1 cells assessed as reduction in cell proliferation after 150 hrs by xCelligence analysis; conditions: Homo sapiens
HFL1 [7] = test: Antifibrotic activity in HFL1 cells assessed as reduction in cell proliferation at 0.1 to 1 uM after 150 hrs by xCelligence analysis; type: functional, cell-based; conditions: Homo sapiens; summary of the method: as §4
[8] = Antioxidant activity assessed as inhibition of superoxide anion generation upto 10 uM measured for 3 mins by nitro blue tetrazolium assay; type: physicochemical; conditions: 0.05 h; summary of the method: as §2
[9] = Cytotoxicity against human NCI60 cells assessed as cell growth at 10^-5 M after 48 hrs by sulforhodamine B assay relative to control; type: functional; conditions: NCI60, 48 h, read-out: Activity
Summary of the method: (§5)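 NCI ~60 human tumor cell line one-dose screen covering nine cancer types. Cells were preincubated 24–48 h, then exposed to compound at 10^-5 M for 48 h. SRB protein staining was the endpoint, and growth percent was calculated versus untreated control cells.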

[10] = Cytotoxicity against human SNB75 cells assessed as cell growth at 10^-5 M after 48 hrs by sulforhodamine B assay relative to control; type: functional; conditions: SNB-75, 48 h, read-out: Activity; summary of the method: as §5
[11] = Growth inhibition of human NCI60 cells after 48 hrs by sulforhodamine B assay; type: functional; conditions: NCI60, 48 h; for CC50: read-out: pLC50 (the source's name) (converted); for TGI: read-out: pTGI (converted)
Summary of the method: (§6)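 NCI ~60-cell-line panel with five 10-fold dilutions (10^-4 to 10^-8 M) and 48 h continuous exposure, using an SRB endpoint. Percentage growth was derived from time-zero, control and treated absorbances. Values are expressed as > or < when outside the tested range.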

[12] = Growth inhibition of human HOP62 cells after 48 hrs by sulforhodamine B assay; type: functional; conditions: HOP-62, 48 h
Summary of the method: (§7)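 NCI ~60-cell-line panel with five 10-fold dilutions (10^-4 to 10^-8 M) and 48 h continuous exposure, using an SRB endpoint. Percentage growth was derived from time-zero, control and treated absorbances. […] Values are expressed as > or < when outside the tested range.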

[13] = Growth inhibition of human HOP92 cells after 48 hrs by sulforhodamine B assay; type: functional; conditions: HOP-92, 48 h; summary of the method: as §7
[14] = Growth inhibition of human HCT116 cells after 48 hrs by sulforhodamine B assay; type: functional; conditions: HCT-116, 48 h; summary of the method: as §6
U-251 = test: Growth inhibition of human U251 cells after 48 hrs by sulforhodamine B assay; type: functional; conditions: U-251, 48 h; summary of the method: as §7
MDA-MB-231 = test: Growth inhibition of human MDA-MB-231 cells after 48 hrs by sulforhodamine B assay; type: functional; conditions: MDA-MB-231, 48 h; summary of the method: as §7
[15] = Cytotoxicity against human RPMI8226 cells assessed as cell growth at 10^-5 M after 48 hrs by sulforhodamine B assay relative to control; type: functional; conditions: RPMI-8226, 48 h, read-out: Activity; summary of the method: as §5
NCI-H522 = test: Cytotoxicity against human NCI-H522 cells assessed as cell growth at 10^-5 M after 48 hrs by sulforhodamine B assay relative to control; type: functional; conditions: NCI-H522, 48 h, read-out: Activity; summary of the method: as §5
[16] = Cytotoxicity against human UO31 cells assessed as cell growth at 10^-5 M after 48 hrs by sulforhodamine B assay relative to control; type: functional; conditions: UO-31, 48 h, read-out: Activity; summary of the method: as §5
[17] = read-out: LC50 (the source's name)

O=C1N=C(Nc2ccc(O)cc2)S/C1=C1\C(=O)Nc2ccccc21
growth at 100 µM (NCI-H460): 96%
growth at 100 µM (MCF7): 108%
growth at 100 µM [1]: 118%

CCOc1cc(/C=C2\SC(Nc3nc4ccc(C)cc4s3)=NC2=O)ccc1O
IC50 [2]: 6800 nM
Emax [2]: 38.7%
IC50 (HFL1 [3]): 10 nM
Emax (HFL1 [4]): 48.1%

CC(=C/c1ccccc1)/C=C1\SC(N(C)c2ccc(O)cc2)=NC1=O
IC50 [2]: 3400 nM
Emax [2]: 55%
Activity (HFL1 [5]): Dose-dependent effect
IC50 (HFL1 [3]): 10 nM
Emax (HFL1 [4]): 34%
Activity (HFL1 [6]): Dose-dependent effect

CN(C1=NC(=O)/C(=C/C(Cl)=C/c2ccc([N+](=O)[O-])cc2)S1)c1ccc(O)cc1
IC50 [2]: 960 nM
Emax [2]: 47.4%

COc1ccccc1NC(=O)CSc1nnc(/N=C2\NC(=O)CS2)s1
Activity (HFL1 [7]): Active
inhibition (INH) [8]: Not Active
IC50 (HFL1 [3]): 400 nM
Emax (HFL1 [4]): 75%

CCC1S/C(=N\N=C/c2cccnc2)N(Cc2ccco2)C1=O (mixture of isomers)
IC50 (HFL1 [3]): 210 nM
Emax (HFL1 [4]): 44.7%

COc1ccccc1NC(=O)CSc1nnc(NC2=NC(=O)/C(=C/c3ccc(Cl)cc3)S2)s1
IC50 (HFL1 [3]): 40 nM
Emax (HFL1 [4]): 17.4%

COc1ccc(-c2nnc(/N=C3\NC(=O)CS3)o2)cc1
IC50 [2]: 290 nM
Emax [2]: 81.8%
Activity (HFL1 [7]): Active
IC50 (HFL1 [3]): 470 nM
Emax (HFL1 [4]): 84.6%
growth at 10 µM [9]: 102%
growth at 10 µM [10]: 71.9%

NS(=O)(=O)c1ccc(NC2=NC(=O)C(CC(=O)Nc3ccc(Br)cc3)S2)cc1 (racemic)
growth at 100 µM (NCI-H460): 88%
growth at 100 µM (MCF7): 24%
growth at 100 µM [1]: 45%
GI50 [11]: 58900 nM
CC50 [11]: 97700 nM
TGI [11]: 89100 nM
GI50 [12]: 15600 nM
TGI [12]: 31700 nM
CC50 [12, 17]: 64300 nM
GI50 [13]: 24300 nM
TGI [13]: 58300 nM
CC50 [13, 17]: > 100000 nM
GI50 [14]: 21800 nM
TGI [14]: 43500 nM
CC50 [14, 17]: 86700 nM
GI50 (U-251): 20700 nM
LC50 (concentration killing 50% of cells) (U-251): 94300 nM
TGI (U-251): 44200 nM
GI50 (MDA-MB-231): 18500 nM
TGI (MDA-MB-231): 38200 nM
CC50 (MDA-MB-231; [17]): 78600 nM

O=C1N=C(Nc2nccs2)S/C1=C1\C(=O)Nc2ccc(Br)cc21
IC50 [2]: 380 nM
Emax [2]: 67.4%
GI50 [11]: 95500 nM
CC50 [11]: 100000 nM
TGI [11]: 100000 nM

Cc1ccc(=O)n(-c2ccccc2)c1 [PIRFENIDONE]
inhibition (INH) [8]: Not Active
IC50 (HFL1 [3]): 710 nM
Emax (HFL1 [4]): 78.5%
growth at 10 µM [9]: 96.3%
growth at 10 µM [15]: 76%
growth at 10 µM (NCI-H522): 79.8%
growth at 10 µM [16]: 76.9%
Activity (HFL1 [6]): Dose-dependent effect

Cc1ccc2c(c1)/C(=C1/SC(N(C)c3ccc(O)cc3)=NC1=O)C(=O)N2
IC50 (HFL1 [3]): 70 nM
Emax (HFL1 [4]): 31.3%
growth at 100 µM (NCI-H460): 95%
growth at 100 µM (MCF7): 89%
growth at 100 µM [1]: 74%

COc1ccc(/C=C2\SC(Nc3nnc(SCC(=O)Nc4ccc(Cl)cc4)s3)=NC2=O)cc1
IC50 [2]: 810 nM
Emax [2]: 86.4%
IC50 (HFL1 [3]): 160 nM
Emax (HFL1 [4]): 53.8%

O=C(CC1SC(Nc2ccc(O)cc2)=NC1=O)c1ccc(F)cc1 (racemic)
IC50 (HFL1 [3]): 190 nM
Emax (HFL1 [4]): 54.2%
growth at 100 µM (NCI-H460): 62%
growth at 100 µM (MCF7): 66%
growth at 100 µM [1]: 53%

O=C1CS/C(=N\N=C/c2cccnc2)N1Cc1ccco1
IC50 (HFL1 [3]): 500 nM
Emax (HFL1 [4]): 69.4%

CC(/C=N/N=C1\SC(CC(=O)Nc2cccc(C(F)(F)F)c2)C(=O)N1Cc1ccco1)=C\c1ccccc1 (mixture of isomers)
IC50 (HFL1 [3]): 30 nM
Emax (HFL1 [4]): 44.3%
Activity (HFL1 [6]): Dose-dependent effect

O=C1N=C(Nc2ccc(O)cc2)S/C1=C\c1ccc(Cl)cc1
IC50 (HFL1 [3]): 20 nM
Emax (HFL1 [4]): 46.1%
Activity (HFL1 [6]): Dose-dependent effect

O=C1CS/C(=N/N=C/c2cccnc2)N1
IC50 (HFL1 [3]): 810 nM
Emax (HFL1 [4]): 92.1%

C=CCN1C(=O)/C(=C2/C(=O)Nc3ccccc32)S/C1=N\c1nccs1
IC50 [2]: 1320 nM
Emax [2]: 86.5%
Activity (HFL1 [7]): Active
IC50 (HFL1 [3]): 90 nM
Emax (HFL1 [4]): 65.9%
growth at 100 µM (NCI-H460): 49%
growth at 100 µM (MCF7): 76%
growth at 100 µM [1]: 82%

O=C1N=C(Nc2ccc(Cl)cc2)/C(=C/c2cccs2)S1
Activity (HFL1 [7]): Active
Activity (HFL1 [5]): Dose-dependent effect
inhibition (INH) [8]: Not Active
IC50 (HFL1 [3]): 570 nM
Emax (HFL1 [4]): 79%

O=C(CC1SC(=Nc2cccc(O)c2)NC1=O)Nc1ccc(Br)cc1 (racemic)
inhibition (INH) [8]: Not Active
IC50 (HFL1 [3]): 160 nM
Emax (HFL1 [4]): 77.6%

CC1S/C(=N/N=C/c2cccnc2)NC1=O (racemic)
IC50 [2]: 1960 nM
Emax [2]: 35.8%
IC50 (HFL1 [3]): 830 nM
Emax (HFL1 [4]): 84.6%

Cc1cc(O)c(C(C)C)cc1NC1=NC(=O)S/C1=C\c1ccc(Cl)cc1
IC50 (HFL1 [3]): 30 nM
Emax (HFL1 [4]): 75.5%

O=C1N=C(Nc2ccc(O)cc2)S/C1=C\C=C/c1ccccc1
growth at 100 µM (NCI-H460): 140%
growth at 100 µM (MCF7): 124%
growth at 100 µM [1]: 103%

Reference: ChEMBL document CHEMBL3779799, “Antifibrotic and anticancer action of 5-ene amino/iminothiazolidinones” (Eur J Med Chem, 2016)
